The values that follow come from ChEMBL document CHEMBL6127097, “Structure-Guided Discovery of cis-Hexahydro-pyrido-oxazinones as Reversible, Drug-like Monoacylglycerol Lipase Inhibitors” (J Med Chem, 2024).

Structures are written as SMILES. Activity calls are given as the source filed them. The calls are words filed in the database; no cut-off is given here.

For one series, the system named is LLC-PK1. Kind of series: Substrate activity at mouse P-gp expressed in LLC-PK1 cells assessed as efflux ratio incubated for 3 hrs. Format: cell-based. In a few lines:
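LLC-PK1 porcine kidney cells transfected with human or mouse P-gp, grown as polarized monolayers on filter plates. Compound is dosed apically or basolaterally and transport followed 3 h at 37 °C. Efflux ratio comes from unidirectional Papp; 1 µM zosuquidar defines permeability without P-gp.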

Series [1] concerns Mus musculus. The series is described as follows: Antiinflammatory activity in LPS-induced CD-1 mouse neuroinflammation model assessed as decrease in brain IL-1beta mRNA expression at 30 mg/kg, ip measured after 6 hrs by qRT-PCR analysis. Format: functional, organism-based. In a few lines:
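CD-1 mice received NaCl + vehicle, LPS (5 mg/kg) + vehicle, or LPS + inhibitor at 30 mg/kg i.p. The vehicle was NaCl/DMSO/Tween 80, 80/10/10. Mice were killed 6 h after compound dosing. LCN2 and IL1b mRNA in cortical brain lysates were quantified by droplet digital qRT-PCR.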
(In general: In qPCR the cycle at which signal appears reflects the starting amount.)

Series [2] concerns the target T1, Monoglyceride lipase (Mus musculus) (UniProt O35678).
T1 sequence (whole entry): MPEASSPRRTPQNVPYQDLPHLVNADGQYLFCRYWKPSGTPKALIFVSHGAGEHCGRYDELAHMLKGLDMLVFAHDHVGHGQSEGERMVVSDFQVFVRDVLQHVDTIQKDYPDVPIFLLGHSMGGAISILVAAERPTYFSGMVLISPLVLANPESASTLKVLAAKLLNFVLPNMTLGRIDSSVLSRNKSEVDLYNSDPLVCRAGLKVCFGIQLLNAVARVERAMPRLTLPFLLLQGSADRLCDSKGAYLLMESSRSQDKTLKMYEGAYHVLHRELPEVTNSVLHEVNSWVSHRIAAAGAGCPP
Kind of series: In vivo receptor occupancy at MAGL receptor in mouse at 3 mg/kg, ip measured after 4 hrs. Format: functional, organism-based.

Series [3] deals with Mus musculus. The series is described as follows: Antiinflammatory activity in LPS-induced CD-1 mouse neuroinflammation model assessed as decrease in peripheral tissue IL-1beta mRNA expression at 30 mg/kg, ip measured after 6 hrs by qRT-PCR analysis. Format: functional, organism-based. In a few lines:
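CD-1 mice were dosed with NaCl + vehicle, LPS (5 mg/kg) + vehicle, or LPS + inhibitor at 30 mg/kg i.p. (vehicle NaCl/DMSO/Tween 80, 80/10/10). They were sacrificed 6 h post-compound. LCN2 and IL1b mRNA in peripheral tissue were measured by droplet digital qRT-PCR.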

For series [4], the target named is T1, Monoglyceride lipase (Mus musculus). The series is described as follows: In vivo receptor occupancy at MAGL receptor in mouse at 30 mg/kg, ip measured after 2 hrs. Format: functional, organism-based. In a few lines: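 Mice dosed 30 mg/kg i.p. in NaCl/DMSO/TW80 (80/10/10). Brain proteome was prepared at set time points over 24 h and MAGL occupancy read by activity-based protein profiling.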

The nature of series [5]: Half-life in Wistar rat at 1 mg/kg, iv measured upto 24 hrs by LC-MS/MS analysis. Format: ADME, organism-based. To be noted: in vivo. In a few lines:
(§1)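 Male Wistar rats, single dose. i.v. in NMP/0.9% NaCl 30:70; p.o. and i.p. in NMP/HPMC/diisooctyl sulfosuccinate 10:90; 3 per i.v./p.o. group, 6 i.p. K2EDTA plasma sampled 0.083–7 h, plus 24 h for i.v./p.o.; brain and CSF at 1, 2, 7 h (i.p. only). LC-MS/MS, noncompartmental analysis.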

Series [6] in a line: Octanol-water partition coefficient, logD of the compound at pH 7.4 incubated for 1.5 hrs by shake flask based LC-UV/MS analysis. Format: physicochemical. To be noted: pH 7.4, 1.5 h, 1.5 h. In a few lines: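 CAMDIS shake-flask variant. 10 mM DMSO stock is diluted into 25 mM phosphate pH 7.4 over a 1-octanol-impregnated PVDF membrane and shaken 1.5 h at 21 °C, at two octanol/buffer ratios, in triplicate. Remaining aqueous concentration is read by LC/MS; logD comes from the difference with and without octanol.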

A short description of series [7]: Clearance in human microsomes. Format: ADME, Microsome.
In the next series the target is CYP2C9 (Homo sapiens, UniProt P11712). The series is described as follows: Inhibition of CYP2C9 (unknown origin) at 10 uM relative to control. Format: ADME.
CYP2C9, sequence (P11712 whole entry): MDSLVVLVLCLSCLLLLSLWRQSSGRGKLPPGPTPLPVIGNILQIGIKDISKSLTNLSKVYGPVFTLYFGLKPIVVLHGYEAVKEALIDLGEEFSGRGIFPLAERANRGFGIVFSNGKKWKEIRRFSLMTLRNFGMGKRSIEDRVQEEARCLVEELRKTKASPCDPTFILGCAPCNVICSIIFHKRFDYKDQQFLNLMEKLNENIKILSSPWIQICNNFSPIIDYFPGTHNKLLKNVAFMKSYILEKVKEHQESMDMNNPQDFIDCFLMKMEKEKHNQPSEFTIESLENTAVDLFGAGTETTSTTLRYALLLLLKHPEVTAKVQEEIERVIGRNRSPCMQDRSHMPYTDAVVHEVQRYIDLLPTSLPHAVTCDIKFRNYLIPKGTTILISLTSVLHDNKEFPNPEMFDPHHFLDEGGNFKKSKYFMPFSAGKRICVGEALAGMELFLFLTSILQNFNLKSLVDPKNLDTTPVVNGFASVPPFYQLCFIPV
Series [8] in a line: Average drug concentration in mouse plasma at 30 mg/kg, ip measured after 8 hrs. Format: ADME, organism-based. The conditions noted are these: in vivo. In a few lines: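 In a time course, mice were injected i.p. with 30 mg/kg in NaCl/DMSO/Tween 80 (80/10/10). Average plasma levels were determined at the stated time points over 24 h.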
Series [9] can be described thus: Chemical stability at pH 8 incubated for 2 hrs. Format: physicochemical. The conditions noted are these: buffer, pH 8, 2 h. In a few lines: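 Compound was held in aqueous buffer at the stated pH for 2 h at 37 °C.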
Series [10] can be described thus: Clearance in rat hepatocytes assessed per 10 million cells. Format: ADME, cell-based, Hepatocyte.
For series [11], the target named is T2, Monoglyceride lipase (Rattus norvegicus, UniProt Q8R431).
T2 sequence (Q8R431 whole entry): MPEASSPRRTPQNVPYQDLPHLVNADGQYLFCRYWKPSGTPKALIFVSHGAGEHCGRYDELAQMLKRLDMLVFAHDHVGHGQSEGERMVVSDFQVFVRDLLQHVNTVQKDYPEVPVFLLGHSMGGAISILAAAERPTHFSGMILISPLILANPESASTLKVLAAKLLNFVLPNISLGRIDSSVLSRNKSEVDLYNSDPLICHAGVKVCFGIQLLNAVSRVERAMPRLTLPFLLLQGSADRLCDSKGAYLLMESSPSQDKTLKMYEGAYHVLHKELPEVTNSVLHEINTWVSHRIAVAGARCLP
The series is described as follows: Inhibition of rat MAGL using native substrate by Rapidfire MS assay.

Series [12] is described as follows: Bioavailability in Wistar rat at 10 mg/kg, ip measured upto 24 hrs by LC-MS/MS analysis. Format: ADME, organism-based. The conditions noted are these: in vivo.
Series [13] in a line: Unbound brain to plasma partition coefficient of compound in Wistar rat at 10 mg/kg, ip measured upto 7 hrs by LC-MS/MS analysis. Format: ADME, organism-based. The conditions noted are these: read-out: K(p,uu,brain). In a few lines:
as §1

Series [14] can be described thus: Volume of distribution at steady state in Wistar rat at 1 mg/kg, iv measured upto 24 hrs by LC-MS/MS analysis. Format: ADME, organism-based. To be noted: in vivo, read-out: Vdss. In a few lines: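 Male Wistar rats (N = 3) received a single 1 mg/kg i.v. dose as a solution in NMP/0.9% NaCl (30:70, 2 mL/kg). Blood was drawn at 0.083, 0.25, 0.5, 1, 2, 4, 7 and 24 h onto K2EDTA, and plasma was separated by centrifugation at 3000g for 15 min at 4 °C. Concentrations were measured by LC-MS/MS, and Vss was derived by noncompartmental analysis.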

Series [15] deals with T3, Monoglyceride lipase (Homo sapiens, UniProt Q99685).
T3 sequence (Q99685 whole entry): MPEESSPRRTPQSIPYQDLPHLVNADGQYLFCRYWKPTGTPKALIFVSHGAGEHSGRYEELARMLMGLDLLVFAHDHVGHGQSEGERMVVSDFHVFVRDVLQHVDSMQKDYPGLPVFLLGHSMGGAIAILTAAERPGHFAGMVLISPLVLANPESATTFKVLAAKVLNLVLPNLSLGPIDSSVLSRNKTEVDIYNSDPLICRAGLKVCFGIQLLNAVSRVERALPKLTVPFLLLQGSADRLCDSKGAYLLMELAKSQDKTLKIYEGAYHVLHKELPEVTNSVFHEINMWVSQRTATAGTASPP
Kind of series: Inhibition of human MAGL using native substrate by Rapidfire MS assay.

For the compound `O=C1CO[C@H]2CCN(C(=O)N3CCC(Cc4ccc(C(F)(F)F)cc4)CC3)C[C@H]2N1` [listing 1 of 2 here], the Ratio in the series on LLC-PK1 came out at 4. The outcome with Mus musculus [1] was Active. Also, the Activity in [2] came to 49%; in series [4] it was 96%. Further, in the series on Mus musculus [3], the outcome was inactive.

The compound `O=C1CO[C@H]2CCN(C(=O)N3CCC(Cc4ccc(C(F)(F)F)cc4)CC3)C[C@H]2N1` [listing 2 of 2 here] had a half-life in series [5] of 5.1 h. In addition, in series [6], the logD stood at 3.3. Also, the microsomal CLint in [7] was under 10 µL/min/mg. This compound registered an inhibition at 10 µM on CYP2C9 of 3%. The compound further returned a Cave in [8] of 21.089 µM. In addition, the Stability entry in series [9] is given as “Stable”. For the same compound, the hepatocyte CLint in series [10] stood at 4 µL/min/10^7 cells. Besides, the values for the IC50 at Monoglyceride lipase [11], on Monoglyceride lipase [15] (read-out: IC50) and on Monoglyceride lipase [15] (read-out: pIC50 (converted)) were 71 nM, 32 nM and 28.2 nM, respectively. Besides, the bioavailability in [12] worked out at 111%. Further, the Kp uu at 7 h in series [13] was 0.53. The Vd in series [14] was 1.3 L/kg.

By half-life is commonly meant how long it takes for the measured level to halve. A lower half-life goes with fast loss. The term logD denotes the decadic logarithm of the distribution of all forms, ionised or not, between an organic phase and buffer at a given pH. High values mean a more lipophilic compound, low ones a more hydrophilic compound. By microsomal CLint is commonly meant the capacity of the preparation to metabolise the compound, expressed as a volume cleared per time. A higher microsomal CLint goes with faster metabolism. As usually defined, the inhibition is the drop in the measured response relative to a control, in per cent. As a reminder, the hepatocyte CLint is a measure of how fast metabolising enzymes remove a compound, apart from limits set by blood flow. The low end stands for slow turnover, the high end for rapid turnover.
